This note sets out measurements from ChEMBL document CHEMBL1125497, “Synthesis and anticonvulsant activity of enaminones” (J Med Chem, 1992).

As usually defined, the ED50 is the midpoint of the dose-response relation. Read a high ED50 as weaker potency.

Data set [1] is described as follows: Protective index was measured as TD50/MES ED50 in mice on ip administration. The settings on record: mouse, in vivo, read-out: PI. Format: ADME, organism-based. The essentials:
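Male CF1 mice (ca. 24–34 g), compound given ip as 0.5% methylcellulose suspension. MES ED50 = dose protecting 50% from tonic hind limb extension; TD50 = median neurotoxic dose by rotorod; both at time of peak effect, with confidence limits by Litchfield and Wilcoxon. PI = TD50/MES ED50.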

Data set [2] is described as follows: Dose protecting 50% of the mice from tonic hind limb extension at the time of peak convulsant effect after po administration. The settings on record: Mus musculus, Hindlimb. Type of data set: functional. The essentials:
(§1)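 Phase II quantification in CF1 male mice (ca. 24–34 g), dosing ip or po in 0.5% methylcellulose suspension. ED50 is protection from tonic hind limb extension in MES. TD50 is rotorod neurotoxicity. Both were read at time of peak effect and derived by Litchfield–Wilcoxon with 95% confidence limits.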

In data set [3] the test system is Rattus norvegicus. Put plainly: Per oral dose (75 mg/Kg) reducing rat corneal kindling 0.5 hr after administration. Format: functional. The essentials:
(§2)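 Sprague-Dawley rats (85–95 g initial) were kindled with 4 s, 8 mA corneal stimulations (butacaine anesthesia) to 10 consecutive stage 5 seizures. After a vehicle shock and a 2-day shock-free period, test drug was given ip or po and a single shock applied at time of peak effect. Seizures were scored on a modified Racine 0–5 scale. ED50 is the dose reducing severity by 50% (Litchfield–Wilcoxon).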

Data set [4] in a line: Dose showing neurotoxicity in 50% of the at the time of peak neurotoxic effect in CF1 MICE after ip administration. Format: functional. The following applies: Mus musculus. The essentials:
as §1

Data set [5] in a line: Protective index was measured as TD50/ED50 in rat on oral administration. Type of data set: ADME, organism-based. The following applies: in vivo, read-out: PI.
The nature of data set [6]: Dose elevating electroshock induced seizure by 20% in CF1 mice after ip administration. Type of data set: functional, Mus musculus. The essentials: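 In CF1 male mice (ca. 24–34 g), compound was given ip in 0.5% methylcellulose. The current giving hind limb extension in 50% of mice was found by the up-and-down method, with 15–25 mice per group and a vehicle control group run with each experimental group. At least three doses were tested. The dose raising threshold current by 20% was taken from a plot of dose against % threshold increase.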

The test system of data set [7] is Rattus norvegicus. The experiment in a line: Average seizure score for the rat cornea 0.5 hr after peroral administration of 75 mg/kg of compound. Format: functional. The following applies: route oral. The essentials:
as §2

Data set [8] in a line: Antiepileptic activity in male CF1 mice 4 hr after administration measured in neurological toxicity (Tox) test at a dose of 100 mg/kg; activity value is 0/4. Type of data set: functional, Mus musculus.
A short description of data set [9]: Antiepileptic activity in male CF1 mice 2 hr after oral administration measured in maximum electroshock seizure(MES) test at a dose of 50 mg/kg (no. of animals treated /protected); activity value is 2/4. Format: functional, Mus musculus.
Data set [10] can be described thus: Time of peak neurotoxic effect in CF1 MICE after ip administration. Format: ADME, organism-based. The settings on record: mouse, in vivo. The procedure, abridged: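 Male CF1 mice (ca. 24–34 g), compound ip in 0.5% methylcellulose suspension; neurological deficit assessed by rotorod test, time (h) of peak neurotoxic effect recorded for TD50 determination.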

Data set [11] is described as follows: (§3) Dose producing neurotoxic effects in 50% of the CF1 mice after intraperitoneal administration. Type of data set: ADME. The settings on record: CF1, mouse, in vivo, ip. The essentials:
as §1

Data set [12] in a line: Time of peak anticonvulsant effect in CF1 MICE after ip administration. Format: functional, Mus musculus. The essentials: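 Male CF1 mice (ca. 24–34 g), compound in 0.5% methylcellulose suspension given ip or po; time (h) at which MES protection (against tonic hind limb extension) peaked was recorded and used for ED50 determination.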
Data set [13] can be described thus: Antiepileptic activity in male CF1 mice 4 hr after oral administration measured in neurological toxicity (Tox) test at a dose of 50 mg/kg (no. of animals treated /protected); activity value is 0/4. Format: functional, Mus musculus.
Data set [14] can be described thus: Antiepileptic activity in male CF1 mice 30 min after administration measured in maximum electroshock seizure(MES) test at a dose of 100 mg/kg (no. of animals treated /protected); activity value is 2/3. Type of data set: functional, Mus musculus.
Data set [15] concerns Rattus norvegicus. The experiment in a line: Average seizure score for the rat cornea 0.5 hr after peroral administration of 60 mg/kg of compound. Type of data set: functional. The settings on record: route oral. The essentials: as §2
Data set [16] is described as follows: Antiepileptic activity in male CF1 mice 0.25 hr after oral administration measured in neurological toxicity (Tox) test at a dose of 50 mg/kg (no. of animals treated /protected); activity value is 0/4. Format: functional, Mus musculus.
Data set [17] is described as follows: Dose showing neurotoxicity in 50% of the at the time of peak neurotoxic effect in CF1 MICE after po administration. The settings on record: CF1, mouse, in vivo. Format: toxicity, organism-based. The essentials: as §1
A short description of data set [18]: Antiepileptic activity in male CF1 mice 0.5 hr after oral administration measured in neurological toxicity (Tox) test at a dose of 50 mg/kg (no. of animals treated /protected); activity value is 0/4. Type of data set: functional, Mus musculus.
Data set [19] can be described thus: Antiepileptic activity in male CF1 mice 1 hr after oral administration measured in maximum electroshock seizure(MES) test at a dose of 50 mg/kg; activity value is 3/4. Type of data set: functional, Mus musculus.
Data set [20] concerns Rattus norvegicus. Put plainly: Average seizure score for the rat cornea 0.5 hr after peroral administration of 40 mg/kg of compound. The settings on record: route oral. Type of data set: functional. The procedure, abridged: as §2
Data set [21] concerns Rattus norvegicus. Put plainly: Per oral dose (30 mg/Kg) reducing rat corneal kindling 0.5 hr after administration. Format: functional. The essentials: as §2
The nature of data set [22]: Antiepileptic activity in male CF1 mice 2 hr after oral administration measured in neurological toxicity (Tox) test at a dose of 10 mg/kg (no. of animals treated /protected); activity value is 0/4. Format: functional, Mus musculus.
A short description of data set [23]: Antiepileptic activity in male CF1 mice 4 hr after administration measured in subcutaneous pentylenetetrazole (scMet) test at a dose of 100 mg/kg (no. of animals treated /protected); activity value is 0/1. Type of data set: functional, Mus musculus.
The nature of data set [24]: Antiepileptic activity in male CF1 mice 30 min after administration measured in neurological toxicity (Tox) test at a dose of 300 mg/kg (no. of animals treated /protected); activity value is 4/4. Type of data set: functional, Mus musculus.
Data set [25] in a line: Antiepileptic activity in male CF1 mice 1 hr after oral administration measured in maximum electroshock seizure(MES) test at a dose of 6 mg/kg (no. of animals treated /protected); activity value is 2/4. Format: functional, Mus musculus.
The test system of data set [26] is Rattus norvegicus. The experiment in a line: Average seizure score for the rat cornea 0.5 hr after peroral administration of 20 mg/kg of compound. Type of data set: functional. The following applies: route oral. The procedure, abridged:
as §2

The nature of data set [27]: Antiepileptic activity in male CF1 mice 1 hr after oral administration measured in neurological toxicity (Tox) test at a dose of 10 mg/kg (no. of animals treated /protected); activity value is 0/4. Format: functional, Mus musculus.
The nature of data set [28]: as §3. Type of data set: functional. The settings on record: Mus musculus, ip; read-out: ED50 (the source's name). The procedure, abridged:
as §1

The nature of data set [29]: Antiepileptic activity in male CF1 mice 4 hr after administration measured in maximum electroshock seizure(MES) test at a dose of 300 mg/kg (no. of animals treated /protected); activity value is 1/1. Format: functional, Mus musculus.
Data set [30] is described as follows: Antiepileptic activity in male CF1 mice 2 hr after oral administration measured in maximum electroshock seizure(MES) test at a dose of 10 mg/kg (no. of animals treated /protected); activity value is 4/4. Type of data set: functional, Mus musculus.
Data set [31] can be described thus: Antiepileptic activity in male CF1 mice 2.00 hours after oral administration measured in neurological toxicity (Tox) test at a dose of 6 mg/kg (no. of animals treated /protected); activity value is 0/4. Format: functional, Mus musculus.

For `COC(=O)C1C(=O)C=C(NCc2ccccc2)CC1C` (stereo unspecified), the figures for the selectivity ratio in data set [1] and in data set [5] were above 11.9 and 18.7, respectively. Also, the ED50 in data set [2] was 162 mg/kg; in data set [4], above 500 mg/kg. The Reduction in the data set on Rattus norvegicus [3] is given as 47%. The compound further displayed a Dose in data set [6] of 13 mg/kg. Besides, the Average seizure score with Rattus norvegicus [7] is 2.6; in the data set on Rattus norvegicus [15] it was 3. Further, the Activity is 0 in data set [8]; 2 in data set [9]; 0 in [13]; 2 in [14]; 0 in data set [16]; 0 in data set [18]. In data set [19], this compound registered an Activity of 3. Also, the figures for the TPE in [10] and in data set [12] were 0.25 h and 0.5 h, respectively. Further, the TD50 in data set [11] and in [17] was above 500 mg/kg each time.

For the compound `COC(=O)C1C(=O)C=C(Nc2ccc(Cl)cc2)CC1C` (stereo unspecified), the Average seizure score with Rattus norvegicus [20] was 2.6; with Rattus norvegicus [26] it was 3. This compound also returned a Reduction with Rattus norvegicus [21] of 40%. The Activity in [22] is on record as 0; in data set [23], 0; in data set [24], 4; in data set [25], 2; in data set [27], 0; in data set [29] it was 1. Also, the results for the Activity in data set [30] and in [31] were 4 and 0, respectively. Further, in data set [28], the TD50 amounted to 255 mg/kg.
